Assay results collected from several papers.
Each line is one published result; the experiments were not run side by side.
Target: STE20/SPS1-related proline-alanine-rich protein kinase (STK39, Homo sapiens, UniProt Q9UEW8)
Tested at: 1 µM

SMILES	effect on	technique	remaining binding [%]
O=C(Nc1c[nH]nc1C(=O)NC1CCNCC1)c1cc(F)cc(F)c1	binding	competition with immobilised ligand	67
CCN1CCN(Cc2ccc(C(=O)Nc3ccc(C)c(Oc4ccc5c(c4)CC(=O)N5)c3)cc2C(F)(F)F)CC1	binding	competition with immobilised ligand	68
CN(C)c1ncnc(-c2ccc3nc(Nc4cc(CN5CCN(C(=O)CC(F)(F)F)CC5)ccn4)[nH]c3c2)c1Cl	cell-free assay	competition with immobilised ligand	69
c1cnn2ncc(-c3ccnc(N4CCC45COC5)n3)c2c1	binding	–	41
O=C(c1ccc(Nc2nccc(-c3cc4ccccc4s3)n2)cc1)N1CCC(N2CCCC2)CC1	binding	competition with immobilised ligand	85
Nc1ncc2c(n1)-c1c([nH]c3ccc(C#CC4CC4)cc13)CCCC2	binding	competition with immobilised ligand	53
C=CC(=O)N1CCC(C(=O)NCC(=O)N2CCN(c3nc(-c4cnc(N)nc4C(F)F)nc(N4CCOCC4)n3)CC2)CC1	binding	competition with immobilised ligand	76
O=C(Nc1cccnn1)N1CCC(=Cc2cccc(Oc3ccc(C(F)(F)F)cn3)c2)CC1	cell-free assay	competition with immobilised ligand	100
CN(C)c1nccc(-c2cnn3ncccc23)n1	binding	–	28
Cc1nc(C2CCN(C(=O)c3ccc(OC(F)(F)F)cc3N)CC2)c2ncc(N3CCN(C)CC3)cc2n1	cell-free assay	competition with immobilised ligand	100
COc1cnc(Nc2cccc(S(N)(=O)=O)c2)nc1N1CCN(c2ccccc2)CC1	binding	competition with immobilised ligand	75
Cc1cnn2ncc(-c3ccnc(N(C)C)n3)c2c1	binding	–	100
O=C(c1ccc(Nc2ncc(Cl)c(-c3ccc(Cl)s3)n2)cc1)N1CCC(N2CCCC2)CC1	binding	competition with immobilised ligand	48
CS(=O)(=O)NCC[C@H](NC(=O)c1cncc2c1cnn2-c1ccc(F)cc1)c1ccnc(S(C)(=O)=O)c1	cell-free assay	competition with immobilised ligand	80
F[C@@H]1CCN(c2nccc(-c3cnn4ncccc34)n2)C1	binding	–	57
O=C1NC(c2ccccn2)Sc2ccccc21 (stereo not drawn)	cell-free assay	competition with immobilised ligand	89
C[C@H]1CCN(c2nccc(-c3cnn4ncccc34)n2)C1	binding	–	62
CNC(=O)[C@@H]1CC[C@@H](n2c(-c3ccc4cnccc4c3)nc3ccc(C(=O)NCc4cccc(C(N)=O)c4)cc32)C1	binding	competition with immobilised ligand	100
COc1cc(-c2cn(C3CCc4ccccc4N(CC(F)(F)F)C3=O)nn2)ccc1-n1ccc(C)n1 (stereo not drawn)	cell-free assay	competition with immobilised ligand	98
COc1ccnn2ncc(-c3ccnc(N(C)C)n3)c12	binding	–	49
Cc1cnc(Nc2ccc(C(=O)N3CCC(N4CCCC4)CC3)cc2)nc1-c1cc2ccccc2s1	binding	competition with immobilised ligand	53
